Measured values: ChEMBL document CHEMBL4196159 (ACS Med Chem Lett, 2018)
≈ marks a conversion by molar mass, not a printed value.

Columns and labels:
in vitro [1] = details: human, liver microsomes
physchem [2] = details: phosphate buffer, pH 7.4
physchem [3] = details: octanol/buffer, pH 7.4
in vitro [4] = details: rat, hepatocytes
[5] = Clearance in rat at 0.5 mg/kg, iv or 1 mg/kg, po; format: ADME, organism-based; details: in vivo
Procedure, shortened: (§1)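 Rats dosed 0.5 mg/kg i.v. and 1 mg/kg orally. Pharmacokinetic parameters taken from plasma levels.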

[6] = Volume of distribution at steady state in rat at 0.5 mg/kg, iv or 1 mg/kg, po; format: ADME, organism-based; details: in vivo, read-out: Vdss
Procedure, shortened: as §1

[7] = Oral bioavailability in rat at 1 mg/kg; format: ADME, organism-based; details: in vivo
Procedure, shortened: as §1

[8] = Intrinsic clearance in dog hepatocytes assessed per million cells at 1 uM measured after 30 mins by HPLC analysis; format: ADME, cell-based, Canis lupus familiaris, Hepatocyte; details: read-out: CLH
Procedure, shortened: (§2)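 Intrinsic clearance (Clint) measured in fresh dog hepatocytes or cryopreserved human hepatocytes.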

[9] = Intrinsic clearance in human cryopreserved hepatocytes assessed per million cells at 1 uM measured after 30 mins by HPLC analysis; format: ADME, cell-based, Hepatocyte; details: read-out: CLH
Procedure, shortened: as §2

[10] = Clearance in Han Wistar rat at 1 mg/kg, iv administered as bolus dose or 2 mg/kg, po; format: ADME, organism-based; details: in vivo
Procedure, shortened: (§3)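 Male Han Wistar rats and male Beagle dogs, at least n = 2. Compound given at 1 mg/kg i.v. Parameters derived from plasma concentrations.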

[11] = Volume of distribution in Han Wistar rat at 1 mg/kg, iv administered as bolus dose or 2 mg/kg, po; format: ADME, organism-based; details: in vivo
Procedure, shortened: as §3

[12] = Oral bioavailability in Han Wistar rat at 2 mg/kg; format: ADME, organism-based; details: in vivo
[13] = Terminal half life in Han Wistar rat at 1 mg/kg, iv administered as bolus dose; format: ADME, organism-based; details: in vivo, read-out: beta t1/2 (converted)
Procedure, shortened: as §3

[14] = Clearance in Beagle dog at 1 mg/kg, iv administered as bolus dose or 2 mg/kg, po; format: ADME, organism-based, Canis lupus familiaris; details: in vivo
Procedure, shortened: as §3

[15] = Volume of distribution in Beagle dog at 1 mg/kg, iv administered as bolus dose or 2 mg/kg, po; format: ADME, organism-based, Canis lupus familiaris; details: in vivo
Procedure, shortened: as §3

[16] = Oral bioavailability in Beagle dog at 2 mg/kg; format: ADME, organism-based, Canis lupus familiaris; details: in vivo
[17] = Terminal half life in Beagle dog at 1 mg/kg, iv administered as bolus dose; format: ADME, organism-based, Canis lupus familiaris; details: in vivo, read-out: beta t1/2 (converted)
Procedure, shortened: as §3

Mus musculus = experiment: Time at which plasma concentration stays above in-vitro cellular IC50 for ATM autophosphorylation at Ser1981 residue in human HT-29 cells in mouse at 10 mg/kg, po; format: ADME, organism-based; details: in vivo
Procedure, shortened: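 Mice given 10 mg/kg orally. Free plasma concentration over time compared with the in vitro cellular ATM IC50.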
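Wherever logD is given: Shake-flask partitioning between octanol and buffer, equilibrated for 30 min before measurement.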

Compound: COCc1ccc(-c2cc3c(N[C@@H](C)c4ccn(C)n4)c(C(N)=O)cnc3cc2F)cn1
- microsomal CLint at 0.5 h, 1 µM (in vitro [1]): 15 µL/min/mg

Compound: C[C@H](Nc1c(C(N)=O)nnc2ccc(-c3ccc(OCCN(C)C)nc3)cc12)c1ccn(C)n1
- solubility thermodynamic at 24 h (physchem [2]): 910 µM (≈ 419 µg/mL)
- logD at 0.5 h (physchem [3]): 1.9
- microsomal CLint at 0.5 h, 1 µM (in vitro [1]): 25 µL/min/mg
- hepatocyte CLint at 0.5 h, 1 µM (in vitro [4]): 13 µL/min/1e6 cells

Compound: CNC(=O)c1nnc2ccc(-c3ccc(COC)nc3)cc2c1N[C@@H](C)C1CCOCC1
- solubility thermodynamic at 24 h (physchem [2]): 34 µM (≈ 14.8 µg/mL)
- logD at 0.5 h (physchem [3]): 3
- microsomal CLint at 0.5 h, 1 µM (in vitro [1]): 42 µL/min/mg
- hepatocyte CLint at 0.5 h, 1 µM (in vitro [4]): 5.8 µL/min/1e6 cells

Compound: CNC(=O)c1nnc2ccc(-c3ccc(OCCN(C)C)nc3)cc2c1N[C@@H](C)C1CCOCC1
- solubility thermodynamic at 24 h (physchem [2]): 990 µM (≈ 474 µg/mL)
- logD at 0.5 h (physchem [3]): 2.5
- microsomal CLint at 0.5 h, 1 µM (in vitro [1]): 26 µL/min/mg
- hepatocyte CLint at 0.5 h, 1 µM (in vitro [4]): 4.8 µL/min/1e6 cells

Compound: C[C@H](Nc1c(C(N)=O)nnc2ccc(-c3ccc(OCCCN4CCCC4)nc3)cc12)c1ccn(C)n1
- solubility thermodynamic at 24 h (physchem [2]): 490 µM (≈ 245 µg/mL)
- logD at 0.5 h (physchem [3]): 1.8
- microsomal CLint at 0.5 h, 1 µM (in vitro [1]): 10 µL/min/mg
- hepatocyte CLint at 0.5 h, 1 µM (in vitro [4]): 4.6 µL/min/1e6 cells

Compound: COCc1ccc(-c2ccc3nnc(C(N)=O)c(N[C@@H](C)C4CCOCC4)c3c2)cn1
- clearance [5]: 21 mL/min/kg
- Vd [6]: 0.7 L/kg
- bioavailability [7]: 56%
- solubility thermodynamic at 24 h (physchem [2]): > 1000 µM
- logD at 0.5 h (physchem [3]): 2.7
- microsomal CLint at 0.5 h, 1 µM (in vitro [1]): 33 µL/min/mg
- hepatocyte CLint at 0.5 h, 1 µM (in vitro [4]): 5.6 µL/min/1e6 cells

Compound: Cc1cn(C)nc1[C@H](C)Nc1c(C(N)=O)nnc2ccc(-c3ccc(OCCCN4CCCC4)nc3)cc12
- solubility thermodynamic at 24 h (physchem [2]): 510 µM (≈ 262 µg/mL)
- logD at 0.5 h (physchem [3]): 2.1
- microsomal CLint at 0.5 h, 1 µM (in vitro [1]): 40 µL/min/mg
- hepatocyte CLint at 0.5 h, 1 µM (in vitro [4]): 8.1 µL/min/1e6 cells

Compound: COCc1ccc(-c2ccc3nnc(C(N)=O)c(N[C@@H](C)c4ccn(C)n4)c3c2)cn1
- solubility thermodynamic at 24 h (physchem [2]): 76 µM (≈ 31.7 µg/mL)
- logD at 0.5 h (physchem [3]): 3
- microsomal CLint at 0.5 h, 1 µM (in vitro [1]): 14 µL/min/mg
- hepatocyte CLint at 0.5 h, 1 µM (in vitro [4]): 4.9 µL/min/1e6 cells

Compound: Cc1cn(C)nc1[C@H](C)Nc1c(C(N)=O)nnc2ccc(-c3ccc(OCCCN(C)C)nc3)cc12
- solubility thermodynamic at 24 h (physchem [2]): 290 µM (≈ 142 µg/mL)
- logD at 0.5 h (physchem [3]): 2.1
- microsomal CLint at 0.5 h, 1 µM (in vitro [1]): 27 µL/min/mg
- hepatocyte CLint at 0.5 h, 1 µM (in vitro [4]): 12 µL/min/1e6 cells

Compound: C[C@H](Nc1c(C(N)=O)nnc2ccc(-c3ccc(OCCCN4CCCC4)nc3)cc12)C1CCOCC1
- solubility thermodynamic at 24 h (physchem [2]): 620 µM (≈ 313 µg/mL)
- logD at 0.5 h (physchem [3]): 1.9
- microsomal CLint at 0.5 h, 1 µM (in vitro [1]): 23 µL/min/mg
- hepatocyte CLint at 0.5 h, 1 µM (in vitro [4]): 1.9 µL/min/1e6 cells

Compound: CNC(=O)c1nnc2ccc(-c3ccc(OCCCN(C)C)nc3)cc2c1N[C@@H](C)c1nn(C)cc1C
- solubility thermodynamic at 24 h (physchem [2]): 620 µM (≈ 312 µg/mL)
- logD at 0.5 h (physchem [3]): 2.3
- microsomal CLint at 0.5 h, 1 µM (in vitro [1]): 33 µL/min/mg
- hepatocyte CLint at 0.5 h, 1 µM (in vitro [4]): 6.7 µL/min/1e6 cells

Compound: COCc1ccc(-c2ccc3nnc(C(N)=O)c(N[C@@H](C)c4nn(C)cc4C)c3c2)cn1
- solubility thermodynamic at 24 h (physchem [2]): 8 µM (≈ 3.45 µg/mL)
- logD at 0.5 h (physchem [3]): 2.8
- microsomal CLint at 0.5 h, 1 µM (in vitro [1]): 31 µL/min/mg
- hepatocyte CLint at 0.5 h, 1 µM (in vitro [4]): 18 µL/min/1e6 cells

Compound: C[C@H](Nc1c(C(N)=O)nnc2ccc(-c3ccc(NCCN(C)C)nc3)cc12)C1CCOCC1
- solubility thermodynamic at 24 h (physchem [2]): > 1000 µM
- logD at 0.5 h (physchem [3]): 2
- microsomal CLint at 0.5 h, 1 µM (in vitro [1]): 18 µL/min/mg
- hepatocyte CLint at 0.5 h, 1 µM (in vitro [4]): 4.2 µL/min/1e6 cells

Compound: C[C@H](Nc1c(C(N)=O)nnc2ccc(-c3ccc(OCCCN(C)C)nc3)cc12)C1CCOCC1
- hepatocyte CLint at 1 µM [8]: 5.1 µL/min/1e6 cells
- hepatocyte CLint at 1 µM [9]: 2.8 µL/min/1e6 cells
- clearance [10]: 25 mL/min/kg
- Vd [11]: 5.5 L/kg
- bioavailability [12]: 26%
- half-life [13]: 4.1 h
- clearance [14]: 49 mL/min/kg
- Vd [15]: 20 L/kg
- bioavailability [16]: 43%
- half-life [17]: 6.2 h
- solubility thermodynamic at 24 h (physchem [2]): 870 µM (≈ 416 µg/mL)
- logD at 0.5 h (physchem [3]): 1.9
- microsomal CLint at 0.5 h, 1 µM (in vitro [1]): 28 µL/min/mg
- hepatocyte CLint at 0.5 h, 1 µM (in vitro [4]): 3.4 µL/min/1e6 cells

Compound: C[C@H](Nc1c(C(N)=O)nnc2ccc(-c3ccc(OCCCN(C)C)nc3)cc12)c1ccn(C)n1
- solubility thermodynamic at 24 h (physchem [2]): 65 µM (≈ 30.8 µg/mL)
- logD at 0.5 h (physchem [3]): 1.7
- microsomal CLint at 0.5 h, 1 µM (in vitro [1]): 10 µL/min/mg
- hepatocyte CLint at 0.5 h, 1 µM (in vitro [4]): 7 µL/min/1e6 cells

Compound: COCc1ccc(-c2ccc3ncc(C(N)=O)c(N[C@@H](C)C4CCOCC4)c3c2)cn1
- microsomal CLint at 0.5 h, 1 µM (in vitro [1]): 26 µL/min/mg
- hepatocyte CLint at 0.5 h, 1 µM (in vitro [4]): < 5.3 µL/min/1e6 cells

Compound: CNC(=O)c1nnc2ccc(-c3ccc(OCCCN(C)C)nc3)cc2c1N[C@@H](C)C1CCOCC1
- hepatocyte CLint at 1 µM [8]: 8.8 µL/min/1e6 cells
- hepatocyte CLint at 1 µM [9]: 4.1 µL/min/1e6 cells
- clearance [10]: 7.8 mL/min/kg
- Vd [11]: 2.8 L/kg
- bioavailability [12]: 41%
- half-life [13]: 5.6 h
- clearance [14]: 48 mL/min/kg
- Vd [15]: 14 L/kg
- bioavailability [16]: 35%
- half-life [17]: 4.7 h
- Time (Mus musculus): > 12 h
- solubility thermodynamic at 24 h (physchem [2]): 880 µM (≈ 434 µg/mL)
- logD at 0.5 h (physchem [3]): 2.3
- microsomal CLint at 0.5 h, 1 µM (in vitro [1]): 22 µL/min/mg
- hepatocyte CLint at 0.5 h, 1 µM (in vitro [4]): 5.7 µL/min/1e6 cells
